KCNK9 inh – inhibitors of human KCNK9 two-pore domain potassium channel | HEK293 KCNK9, FluxOR thallium flux fluorescence; stronger effect = lower value | B-score at 10 µM | 310,000 compounds, 1.2% hits;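 active = ratio B-score over 3 SD below the library mean, with starting fluorescence within 5 SD of its mean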;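 note: negative B-score means less thallium flux so channel inhibition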
hERG rescue – hERG (human) protection from proarrhythmic block; Q12809; CHO-hERG, FluxOR thallium flux, dofetilide IC70 present; activation (rescue from dofetilide block), less the hit threshold, % at 10 µM; 310,000 compounds, 0.51% hits;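 active = activation above the mean of controls blocked by dofetilide plus 5 SD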;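 note: thallium influx through hERG after potassium depolarization seen as dye fluorescence rise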
KCNK3 inh – human KCNK3 channel inhibition, primary screen | O14649 | AID 602410 | B-score at 10 µM | CHO-KCNK3 thallium flux, FluxOR fluorescence; stronger effect = lower value | 340,000 compounds, 0.84% hits;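 active = B-score under library mean minus 4 SD, starting fluorescence ratio at most library mean plus 5 SD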;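 note: more negative B-score means stronger inhibition of thallium flux through KCNK3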
KCNQ1 block – inhibitors of human KCNQ1 potassium channel; P51787; CHO-K1 KCNQ1, FluxOR thallium flux fluorescence; stronger effect = higher value; B-score at 10 µM; 310,000 compounds, 1.3% hits; AID 2642;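 active = compounds whose thallium flux B-score, printed positive for inhibition, exceeds three library SD while starting fluorescence stays within three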;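 note: channel opened by potassium depolarization with thallium stimulus after 20 min compound exposure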
Target sequence (P51787 whole entry, looked up): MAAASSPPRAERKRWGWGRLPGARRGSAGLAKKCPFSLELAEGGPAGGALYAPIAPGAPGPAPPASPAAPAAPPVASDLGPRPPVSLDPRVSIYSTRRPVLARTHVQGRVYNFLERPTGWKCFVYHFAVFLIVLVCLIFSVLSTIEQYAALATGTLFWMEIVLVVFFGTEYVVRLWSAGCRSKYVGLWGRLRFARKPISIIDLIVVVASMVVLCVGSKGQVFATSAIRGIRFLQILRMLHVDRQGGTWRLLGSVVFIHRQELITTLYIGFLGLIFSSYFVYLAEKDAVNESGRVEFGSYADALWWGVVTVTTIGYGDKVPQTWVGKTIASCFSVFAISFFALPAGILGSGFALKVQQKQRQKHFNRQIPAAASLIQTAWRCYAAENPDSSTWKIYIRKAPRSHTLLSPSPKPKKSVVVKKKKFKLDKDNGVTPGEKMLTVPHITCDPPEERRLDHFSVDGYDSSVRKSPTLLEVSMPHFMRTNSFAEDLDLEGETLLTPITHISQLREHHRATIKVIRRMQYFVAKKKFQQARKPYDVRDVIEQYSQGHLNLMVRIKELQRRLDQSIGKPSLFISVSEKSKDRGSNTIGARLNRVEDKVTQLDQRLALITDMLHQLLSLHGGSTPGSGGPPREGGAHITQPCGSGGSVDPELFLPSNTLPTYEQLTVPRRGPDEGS
Kir21 inh – Kir2.1 (mouse) channel inhibition; 310,000 compounds, 0.85% hits; AID 1672; B-score at 10 µM; HEK293-Kir2.1, FluxOR thallium flux fluorescence; stronger effect = lower value; P35561;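 active = fluorescence ratio B-score at or below minus 3 SD of library scores, with starting-brightness B-score within 2 SD, cut at about -4.2 in these data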;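 note: channel flux triggered by added potassium and thallium sulfate stimulus; B-score of peak minus minimum fluorescence over baseline after thallium stimulus; more negative B-score means stronger Kir2.1 block with less thallium influx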
KCNQ1 act – human KCNQ1 channel potentiation or activation. P51787. CHO-K1 KCNQ1, thallium flux FluxOR fluorescence; stronger effect = higher value. B-score at 10 µM. 310,000 compounds, 0.35% hits. AID 2648;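 active = fluorescence ratio B-score, a plate-corrected score, at least three library SD, with initial intensity B-score within 5 SD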
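Assay system: stable KCNQ1 CHO-K1 line; medium: assay buffer, equal DMSO in all wells; timing: 90 min dye loading and 20 min compound exposure, both at room temperature; technique: kinetic FluxOR thallium fluorescence, 10-s 1-Hz baseline, 110-s post-stimulus read; read-out basis: B score of baseline-normalized fluorescence ratio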
A number is an active result; - = inactive; . = not tested or not shown; ! = not active in a repeat. Rows were chosen to be rich in hits. Some 3.7% of all compounds tested hit in one or more screens of this group.

SMILES	KCNK9 inh	hERG rescue	KCNK3 inh	KCNQ1 block	Kir21 inh	KCNQ1 act
Cc1ccccc1-c1nc(CN2CCSCC2)c(C)o1	-	-	-	-	-	-
CC(C)CC(=O)Nc1ccc(C(=O)NNC(=S)NC(=O)C2CCCCC2)cc1	-	-	-	7	-	-
COCCNC(=S)N(CCc1c(C)[nH]c2ccc(F)cc12)Cc1ccco1	-	-	-	-	-	-
O=S(=O)(c1ccc(F)c(F)c1)N1CCCc2ccccc21	-	-	-	-	-5.4	-
Cc1c(NC(=O)c2ccc(S(=O)(=O)Nc3ccccc3F)cc2)c(=O)n(-c2ccccc2)n1C	.	.	-	.	.	.
Cc1ccc(C(C[N+](=O)[O-])c2c(-c3ccccc3O)[nH][nH]c2=O)cc1 (stereo not drawn)	-	-	-	-	-9.49	-
COc1ccc(CC2(CO)CCN(C/C=C/c3ccccc3OC)CC2)cc1	-	-	-	-	-	-
O=c1[nH]cc(N=Cc2cc([N+](=O)[O-])ccc2O)c(=O)[nH]1	-	-	.	-	-	-
CC(N=C1NS(=O)(=O)c2ccccc21)C(=O)NCc1ccncc1 (stereo not drawn)	.	.	-	.	.	.
O=C(O)COc1ccc(/C=N/NC(=O)C(O)(c2ccccc2)c2ccccc2)cc1	-	-	-	-	-	-
C=CCn1c(SCC(=O)NCC(c2ccccc2)N(C)C)nnc1C1CCCCC1 (stereo not drawn)	.	.	-	.	.	.
CCCCCCc1cc2cc(C(N)=O)c(=N)oc2cc1O	-	-	.	29	-	-
O=C1C=CC(=O)N1CCNc1ncc(C(F)(F)F)cc1Cl	-	-	-	-	-5.71	18
CCCCNc1c(-c2cccc(-c3cc(C(C)=O)cs3)c2)nc2ccc(C)cn12	-	-	-	6	-	-
O=c1[nH]nc(SC2CCCCC2)c(=O)[nH]1	.	.	-	.	.	.
CCC(C(=O)Nc1ccc2[nH]ncc2c1)c1ccccc1 (stereo not drawn)	-	-	-	-	-	-
CN1CCN(c2ccccc2NC(=O)c2ccc(-c3ccccc3)cc2)CC1	-	-	-8.76	-	-	-
CC(C)Cn1c(C(C)C)nc([N+](=O)[O-])c1Sc1ccc(Cl)cn1	-	-	-	-	-	-
CC(=O)OCCNc1cc(Sc2nc3ccccc3[nH]2)c2nonc2c1[N+](=O)[O-]	-8.1	-	-	7	-4.5	-
COc1ccc(C(CCNCc2ccc(N(C)C)cc2)c2ccccc2OC)cc1 (stereo not drawn)	-	-	-	-	-	-
CCOC(=O)c1nc(N/N=C/c2ccccc2)sc1Br	-	-	-	-	-	-
Cc1ccccc1NC(=S)N(CCc1c(C)[nH]c2ccc(F)cc12)Cc1cccnc1	-	-	-	-	-	-
CCN1C[C@@H]2[C@@H]3C(=O)N(C)C(=O)[C@@H]3[C@](C)(C1=O)N2C(=O)c1ccc(Br)cc1	.	.	-	.	.	.
Cc1nc2ccccc2c2oc(C(=O)Nc3ccc4c(c3)OCCO4)cc12	-	-	-	-	-	-
COc1ccc(OC)c(NC(=O)CCN2CCN(C/C=C/c3ccccc3)CC2)c1	-	-	-	-	-	-
SMILES	KCNK9 inh	hERG rescue	KCNK3 inh	KCNQ1 block	Kir21 inh	KCNQ1 act
Cc1c(C)n(Cc2ccccc2)c2ccc(C(=O)NCCN3CCOCC3)cc12	-	-	-	-	-	-
S=c1[nH]nc(Cc2ccc(Br)cc2)n1/N=C/c1ccc(Cl)cc1	-	16.1	-	-	-	-
CCOC(=O)c1c(-c2ccc(C)o2)csc1NC(=S)NC(=O)N(C)C	-	14	-	-	-	39
COc1cccc(CN(C)C(=S)Nc2ccc(C)c(C)c2)c1	-	4.7	-	-	-	-
COc1ccc(CN2C(=NC(=O)C3CCCCC3)SC3CS(=O)(=O)CC32)cc1 (stereo not drawn)	-	-	-	-	-	-
O=c1c2cc(Br)ccc2nc(-c2cccc(C(F)(F)F)c2)n1O	-	72.6	-	-	-	99
COc1cccc(C(=O)CSc2nnc(-c3cc(OC)cc(OC)c3)o2)c1	-	6.2	-	-	-	-
COC(=O)c1ccc(C)c(-n2c(=O)n(Cc3ccccc3)c(=O)c3[nH]cnc32)c1	-	-	-	-	-	-
CN(Cc1ccccc1)C1=CC(=[N+]2CCCC2)CC(C)(C)C1	-	-	-	10	-	-
CCN1C(=O)c2cccc3c(NC(=O)c4ccc5c(c4)OCCO5)ccc1c23	-	-	-10	-	-	-
Cc1cccc(NC(=S)c2nc3ccccc3s2)c1	-	43	-	-	-	10
CCn1c2ccccc2c2cc(NC(=O)CNCC3CCCO3)ccc21 (stereo not drawn)	-	-	-	-	-9.1	-
CCN(CC)S(=O)(=O)c1ccc(N2CCCCC2)c(NC(=O)/C=C/c2cc(OC)c(OC)c(OC)c2)c1	-6.86	-	-	-	-	-
COc1ccc(CNC(=O)c2ccc(N3CCOCC3)c([N+](=O)[O-])c2)cc1	-	-	-	-	-4.88	-
COc1ccc(CN(C)C(=O)c2cc(-c3ccccc3)nc3ccc(C)cc23)c(OC)c1OC	-	-	-	6	-	-
CC(=O)C1=NN(c2ccccc2)C(c2cccs2)N1c1ccccc1 (stereo not drawn)	-7.58	-	.	8	-	-
O=c1[nH]c2ccccc2c2cn(-c3ccccc3)nc12	-	-	-	-	-	-
COc1ccc(-c2csc(NC(=O)Cc3ccccc3F)n2)c(OC)c1	-6.86	-	-	-	-	-
CCC1CCCCN1C(=O)CCCOc1ccccc1 (stereo not drawn)	-	-	-	-	-	-
COc1ccc(-c2cc3nc(C)cc(N4CC(C)CC(C)C4)n3n2)cc1 (stereo not drawn)	-	-	-	6	-	-
Cc1cccc(Nc2c3c(nc4ccccc24)CCC3)c1	-	-	-	-	-6.02	-
CC(C)=CCC/C(C)=C/COc1c2occc2cc2ccc(=O)oc12	.	.	-9.8	.	.	.
C#CCN(C(=O)c1cc(COc2cccc(C(F)(F)F)c2)on1)C1CCCCC1	-	-	-	-	-	-
Cc1nc(SCC(=O)NC(=O)NCc2ccco2)nc(C)c1C	-	6.7	-	-	-	-
COc1ccc(S(=O)(=O)NCc2ccccn2)cc1NC(=O)c1ccccc1C	-	-	-	-	-	-
SMILES	KCNK9 inh	hERG rescue	KCNK3 inh	KCNQ1 block	Kir21 inh	KCNQ1 act
CCOC(=O)C(=Cc1ccc2c(c1)OCO2)c1ccccc1	.	.	-9.8	.	.	.
N=C1/C(=C\c2ccc(-c3cc(Cl)cc(Cl)c3)o2)C(=O)N=C2SC=C(c3ccccc3)N12	-	-	-	-	-	-
Cc1nnc(OCc2nc3ccccc3n2C)c2ccccc12	-	-	-	-	-4.71	-
CCOc1ccccc1Nc1cc(C)nc2ccc(C)cc12	-	-	-	-	-	-
C=CCN(CC=C)C(=O)CN1C(=O)NC(Cc2c[nH]c3ccccc23)C1=O (stereo not drawn)	-	-	-	-	-	-
COc1ccc(CNCCc2ccc(Cl)cc2)cc1OCc1ccccc1	-	-	-9.5	10	-6.39	-
